In ChEMBL document CHEMBL4396889, “From Inhibition to Degradation: Targeting the Antiapoptotic Protein Myeloid Cell Leukemia 1 (MCL1)” (J Med Chem, 2019) one finds Activity data, which are given here for 1 compound.

For assay [1], the target named is T1, Protein cereblon/Induced myeloid leukemia cell differentiation protein Mcl-1 (Homo sapiens) (UniProt Q07820+Q96SW2). The assay can be described thus: Protac activity at Cereblon/MCL1 long isoform in wild type human OPM2 cells at 250 nM after 48 hrs by immunoblot analysis relative to control. The format is cell-based. Summed up: (§1)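 OPM2 multiple myeloma cells, wild type or CRBN-knockout, were treated for 48 h with degrader or DMSO vehicle. MCL1 long and short isoforms were detected by immunoblot and levels compared with DMSO controls.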
T1 sequence (Q07820 whole entry, looked up, canonical isoform): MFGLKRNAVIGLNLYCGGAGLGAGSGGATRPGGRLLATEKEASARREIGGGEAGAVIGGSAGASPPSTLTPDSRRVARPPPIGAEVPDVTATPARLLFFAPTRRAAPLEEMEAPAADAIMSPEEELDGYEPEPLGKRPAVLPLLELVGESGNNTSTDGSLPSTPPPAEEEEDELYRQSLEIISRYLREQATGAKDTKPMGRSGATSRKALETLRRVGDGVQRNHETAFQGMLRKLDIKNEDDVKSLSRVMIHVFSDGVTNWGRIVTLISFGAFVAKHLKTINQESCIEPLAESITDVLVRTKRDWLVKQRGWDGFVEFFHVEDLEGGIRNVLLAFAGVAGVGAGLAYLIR
T1 sequence (Q96SW2 whole entry, looked up, canonical isoform): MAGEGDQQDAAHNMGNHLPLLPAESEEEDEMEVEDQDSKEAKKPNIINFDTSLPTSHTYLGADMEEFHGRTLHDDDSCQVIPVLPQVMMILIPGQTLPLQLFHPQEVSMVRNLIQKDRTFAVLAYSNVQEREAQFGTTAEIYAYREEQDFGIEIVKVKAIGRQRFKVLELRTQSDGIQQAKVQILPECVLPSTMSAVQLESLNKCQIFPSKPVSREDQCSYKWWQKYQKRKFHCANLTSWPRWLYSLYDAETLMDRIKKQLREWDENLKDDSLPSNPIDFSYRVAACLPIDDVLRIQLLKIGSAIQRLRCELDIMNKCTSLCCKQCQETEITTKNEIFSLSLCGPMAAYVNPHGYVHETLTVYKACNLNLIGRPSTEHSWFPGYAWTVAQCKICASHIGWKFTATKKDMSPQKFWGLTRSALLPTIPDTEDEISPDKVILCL

Assay [2] has as its target T2, Induced myeloid leukemia cell differentiation protein Mcl-1 (Homo sapiens, UniProt Q07820). The assay can be described thus: Induction of MCL1 short isoform degradation in CRBN-/- human OPM2 cells assessed as protein abundance at 100 nM after 48 hrs by immunoblot analysis relative to control. The format is cell-based. Summed up: as §1
(In general: Immunoblotting shows a protein as a band on a membrane.)

Assay [3] addresses T2, Induced myeloid leukemia cell differentiation protein Mcl-1. The assay can be described thus: Induction of MCL1 short isoform degradation in CRBN-/- human OPM2 cells assessed as protein abundance at 500 nM after 48 hrs by immunoblot analysis relative to control. The format is cell-based. In a few lines: as §1
Assay [4] relates to OPM-2. As to the kind of experiment: Induction of apoptosis in wild type human OPM2 cells assessed as cleaved caspase-3 at 100 nM after 24 hrs in presence of 1% FBS by immunoblot analysis (reference value: 91%). The format is functional.
Assay [5] concerns the target T1, Protein cereblon/Induced myeloid leukemia cell differentiation protein Mcl-1 (Homo sapiens). The assay can be described thus: Protac activity at Cereblon/MCL1 short isoform in human OPM2 cells assessed as MCL1 short isoform level at 300 nM pre-incubated for 72 hrs followed by cycloheximide addition and measured after 30 mins by immunoblot analysis (reference value: 100%). The format is cell-based. In a few lines:
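OPM2 or MM1.S cells were treated for 72 h with compound or DMSO. Cycloheximide was added for the final 30, 60 or 120 min. MCL1 was read by immunoblot and compared with DMSO-treated cells as a normal-turnover reference.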

For assay [6] the target is unchanged. As to the kind of experiment: Protac activity at Cereblon/MCL1 short isoform in human OPM2 cells assessed as MCL1 short isoform abundance at 50 nM after 24 hrs by immunoblot analysis relative to control. The format is cell-based.

T2 sequence (Q07820 whole entry, canonical isoform): as the sequence (Q07820 whole entry, looked up, canonical isoform) above

Consider `Cc1nn(C)c(COc2ccc(N3CCN(S(=O)(=O)N(C)C)CC3)cc2)c1-c1cccc2c(CCCOc3cccc4ccccc34)c(C(=O)O)n(CCN3CCN(C(=O)COc4cccc5c4C(=O)N(C4CCC(=O)NC4=O)C5=O)CC3)c12` (stereo unspecified), for which the Activity in assay [1] is 70%; in assay [2], 100%; in assay [3], 100%; in assay [4] it was 143%; in assay [5], 34%; in assay [6], 96%.
